Results reported in ChEMBL document CHEMBL4033721, “Design, synthesis and evaluation of indole-2-carboxamides with pan anti-mycobacterial activity” (Bioorg Med Chem, 2017).
Values after ≈ are worked out from the molar mass of the structure shown.

How the values were obtained:
[1] = system: Mycobacterium avium; assay: Antimycobacterial activity against Mycobacterium avium isolate 104 after 8 days by resazurin microtiter based colorimetric assay; format: functional; settings: isolate 104, 192 h
In short: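 M. avium 104 MICs were read by resazurin microtiter colorimetric assay in 96-well plates, with growth scored visually, in Mueller Hinton II medium.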

[2] = Antimycobacterial activity against Mycobacterium massiliense isolate CIP108297 after 8 days by resazurin microtiter based colorimetric assay; format: functional, Mycobacterium abscessus subsp. massiliense; settings: Mycobacteroides abscessus, isolate CIP108297, 192 h
In short: (§1)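 Resazurin microtiter plate MIC, read by visual scan for growth, in Mueller Hinton II broth. Strains include clinical isolates of M. abscessus complex, M. chelonae, M. avium, M. intracellulare, M. xenopi, P. aeruginosa PAO-1 and S. aureus ATCC 25923.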

[3] = system: Mycobacteroides abscessus; assay: Antimycobacterial activity against Mycobacterium abscessus ATCC 19977 after 8 days by resazurin microtiter based colorimetric assay; format: functional; settings: ATCC 19977, 192 h; in short: as §1
[4] = system: Mycobacterium tuberculosis; assay: Antimycobacterial activity against Mycobacterium tuberculosis H37Rv MC2-6206 after 8 days by resazurin microtiter based colorimetric assay; format: functional; settings: H37Rv MC2-6206, 192 h
In short: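 MIC was measured by resazurin microtiter colorimetric assay with visual growth scoring. Medium was 7H9-ADC–0.05% tyloxapol with 0.2% casaminoacids, 48 µg/ml pantothenate and 50 µg/ml L-leucine.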

[5] = system: Mycobacterium xenopi; assay: Antimycobacterial activity against wild type Mycobacterium xenopi isolate 4042 after 8 days by resazurin microtiter based colorimetric assay; format: functional; settings: isolate 4042, 192 h; in short: as §1
[6] = system: Mycobacteroides chelonae; assay: Antimycobacterial activity against Mycobacterium chelonae ATCC 35752 after 8 days by resazurin microtiter based colorimetric assay; format: functional; settings: ATCC 35752, 192 h; in short: as §1
[7] = Antimycobacterial activity against Mycobacterium bolletii ATCC 14472 after 8 days by resazurin microtiter based colorimetric assay; format: functional; settings: Mycobacteroides abscessus, ATCC 14472, 192 h; in short: as §1
[8] = Antimycobacterial activity against Mycobacterium massiliense isolate CRM0019 after 8 days by resazurin microtiter based colorimetric assay; format: functional, Mycobacterium abscessus subsp. massiliense; settings: Mycobacteroides abscessus, isolate CRM0019, 192 h; in short: as §1
[9] = system: Mycobacterium avium-intracellulare; assay: Antimycobacterial activity against Mycobacterium avium-intracellulare isolate 1956 after 8 days by resazurin microtiter based colorimetric assay; format: functional; settings: isolate 1956, 192 h; in short: as §1
[10] = system: Mycolicibacterium smegmatis; assay: Antimycobacterial activity against Mycobacterium smegmatis isolate MC2 155 after 8 days by resazurin microtiter based colorimetric assay; format: functional; settings: str. MC2 155, 192 h
[11] = system: Mycobacteroides abscessus; assay: Antimycobacterial activity against Mycobacterium abscessus isolate DCI 21 after 8 days by resazurin microtiter based colorimetric assay; format: functional; settings: isolate DCI 21, 192 h; in short: as §1

SMILES	MIC [1] [µg/mL]	MIC [2] [µg/mL]	MIC [3] [µg/mL]	MIC [4] [µg/mL]	MIC [5] [µg/mL]	MIC [6] [µg/mL]	MIC [7] [µg/mL]	MIC [8] [µg/mL]	MIC [9] [µg/mL]	MIC [10] [µg/mL]	MIC [11] [µg/mL]
Cc1cc(C)c2cc(C(=O)N[C@H]3CC[C@H](C)CC3)[nH]c2c1	> 32	≤ 0.06	≤ 0.06	0.31 (≈ 1.09 µM)	0.25 to 1 (≈ 0.879 to 3.52 µM)	≤ 0.06	≤ 0.06	≤ 0.06	> 32	> 20	≤ 0.06
Cc1cc(C)c2cc(C(=O)NC3CCCCC3)[nH]c2c1	> 32	0.25 (≈ 0.925 µM)	0.5 (≈ 1.85 µM)	0.625 (≈ 2.31 µM)	1 to 2 (≈ 3.7 to 7.4 µM)	0.25 (≈ 0.925 µM)	0.25 (≈ 0.925 µM)	0.25 (≈ 0.925 µM)	> 32	2.5 (≈ 9.25 µM)	0.25 (≈ 0.925 µM)
CCC12CC3CC(C1)CC(NC(=O)c1cc4c(C)cc(C)cc4[nH]1)(C3)C2	> 32	> 32	> 32	0.039 (≈ 0.111 µM)	> 32	> 32	> 32	> 32	> 32	> 20	> 32
Cc1cc(C)c2cc(C(=O)NC3CCCC3)[nH]c2c1	> 32	8 (≈ 31.2 µM)	4 (≈ 15.6 µM)	2.5 (≈ 9.75 µM)	8 to 16 (≈ 31.2 to 62.4 µM)	2 (≈ 7.8 µM)	2 (≈ 7.8 µM)	8 (≈ 31.2 µM)	> 32	5 (≈ 19.5 µM)	4 (≈ 15.6 µM)
Cc1cc(C)c2cc(C(=O)NCC34CC5CC(CC(C5)C3)C4)[nH]c2c1	> 32	> 32	> 32	0.16 (≈ 0.476 µM)	1 (≈ 2.97 µM)	> 32	> 32	> 32	> 32	> 20	> 32
Cc1cc(C)c2cc(C(=O)NC3C4CC5CC(C4)CC3C5)[nH]c2c1 (centres undefined)	> 32	> 32	> 32	0.04 (≈ 0.124 µM)	0.5 to 1 (≈ 1.55 to 3.1 µM)	> 32	> 32	> 32	> 32	> 20	> 32
O=C(NC1C2CC3CC(C2)CC1C3)c1cc2ccccc2[nH]1 (centres undefined)	> 32	> 32	> 32	0.39 (≈ 1.32 µM)	2 (≈ 6.79 µM)	> 32	32 (≈ 109 µM)	32 (≈ 109 µM)	> 32	> 25	> 32
Cc1cc(C)c2cc(C(=O)NCc3cccc(Cl)c3)[nH]c2c1	–	> 32	> 32	> 5	–	> 32	> 32	> 32	–	> 20	> 32
C[C@H]1CC[C@H](NC(=O)c2cc3ccccc3[nH]2)CC1	–	> 32	> 32	> 10	–	> 32	> 32	> 32	–	> 25	> 32
CCCCCCCCNC(=O)c1cc2c(C)cc(C)cc2[nH]1	> 32	> 32	> 32	> 20	> 32	> 32	> 32	> 32	> 32	2.5 to 5 (≈ 8.32 to 16.6 µM)	> 32
O=C(NC1CCCCCCC1)c1cc2ccccc2[nH]1	> 32	> 32	> 32	0.39 (≈ 1.44 µM)	2 (≈ 7.4 µM)	> 32	32 (≈ 118 µM)	32 (≈ 118 µM)	> 32	25 (≈ 92.5 µM)	> 32
Cc1cc(C)c2cc(C(=O)NC34CC5CC(CC(C5)C3)C4)[nH]c2c1	> 32	> 32	> 32	0.0195 (≈ 0.0605 µM)	> 32	> 32	> 32	> 32	> 32	1.25 to 2.5 (≈ 3.88 to 7.75 µM)	32 (≈ 99.2 µM)
O=C(NC1CCCCCC1)c1cc2ccccc2[nH]1	–	> 32	> 32	> 5	–	> 32	> 32	> 32	–	> 20	> 32
